Screening data (PubChem BioAssay)
RAM network inh – inhibitors of the yeast RAM network; actives 1.8% (n = 190,000); S. cerevisiae dse1pr::URA3 reporter, 5-FOA growth OD615, 2 d; analog-sensitive cbk1-as2 kinase mutant strain; inhibition, % at 50 µM;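 active means inhibition above a set limit, 3 SD over mean compound inhibition, cut at about 8.4% in these data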;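 further: 0% = DMSO-only wells with no growth and 100% = 10 µM 1-NA-PP1 full growth; inhibition rescues growth on 5-FOA so higher OD means more RAM inhibition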
SDO1 yeast rescue – sdo1-depleted yeast growth rescue | z-score at 10 µM | S. cerevisiae sdo1-depleted JHY4D growth rescue, OD600 30 h; active compounds read high; pdr5 snq2 efflux-pump mutant strain | actives 0.21% (n = 140,000) | AID 817;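 active means z-score above 3 at both the 24 hr and the 30 hr optical density reads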;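 further: z-score against mean and SD of all compound wells on the same plate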
BB579 growth dn – yeast BB579 growth reduction in restrictive medium; inhibition, % at 10 µM; actives 0.51% (n = 140,000); S. cerevisiae BB579 growth, OD615, 48 h;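 active means inhibition above a set limit, 3 SD over the mean compound inhibition, cut at about 44% in these data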
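Test system: S. cerevisiae DeaD strain BB579 yeast; Medium: restrictive CSMM-D medium; Compound: one dose, 10 µM compound with 0.25% DMSO; Incubation: 4 h cell preincubation, 48 h compound exposure, 30 °C humidified; Signal: OD at 615 nm; Benchmarks: amphotericin B at 10 µg/mL as positive control.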
Yeast lifespan up – yeast lifespan extension; S. cerevisiae growth with nicotinamide, OD615; deaD strain in restrictive glucose medium; inhibition of the nicotinamide effect, % at 10 µM; actives 0.68% (n = 130,000);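 active means inhibition above a set limit, placed 3 SD over the median of all compounds, cut at about 26% in these data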;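 further: 0% = nicotinamide-treated wells and 100% = cells grown without nicotinamide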
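Assay system: DeaD-strain S. cerevisiae. Medium: CSMM-D glucose medium, restrictive. Reagent: nicotinamide, 1.5 mM, co-present with compound. Compound: 10 µM single point, 0.25% DMSO. Schedule: culture preincubation 4 h, compound exposure 48 h, both 30 °C. Detection: absorbance at 615 nm.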
* hit, by the source's call; · = not tested or not shown. In the library only some 2.7% were active in any assay of this set; here they are far more common.

SMILES	RAM network inh	SDO1 yeast rescue	BB579 growth dn	Yeast lifespan up
CC(C)c1ccc(/C=C2\SC(N3CCCC3)=NC2=O)cc1	4	-0.91	-59	34*
CCOc1cccc(CNCCSc2nnnn2C)c1	0	·	·	·
COCCN1CCC(CNCc2cn(-c3cc(C)ccc3C)nc2-c2ccccc2)C1 (stereo not given)	2	·	·	·
O=C(NCc1ccc2c(c1)OCO2)c1ccc(CSCc2cccc(Cl)c2)o1	8.8*	-0.53	-37	-3
Cc1ccc(NC(=O)CCC(=O)NNC(=O)c2ccccc2Cl)c(C)c1	2	·	·	·
COc1cc(C=C(C(C)=O)C(C)=O)ccc1O	0	1.7	-6	2
Cc1ccc(Nc2cc(C)nn2-c2nc(C)cc(C)n2)cc1	0	-1.2	25	-10
O=C1OCC(CO)(CO)N=C1NNc1ccc(Cl)c(Cl)c1	-1	-2	98*	-19
Nc1nc(-c2ccccc2)c(C(=O)Nc2ccccc2)s1	0	·	·	·
COc1ccc(-n2c(C)cc(/C=C/c3nc(O)c([N+](=O)[O-])c(=O)[nH]3)c2C)cc1	6	·	·	·
CC(=O)c1cc(C#N)c(SCc2ccc(F)cc2)nc1C	7	-1.4	-41	5
O=C(NCC1CCCO1)c1ccc2c(=O)n(-c3ccccc3)c(=S)[nH]c2c1 (stereo not given)	0	·	·	·
Cc1cc2nc(-c3ccc4c(c3)CCC4)ccn2n1	0	·	·	·
Cc1cccc(CC2S/C(=N/N=C/c3ccco3)N(c3ccccc3)C2=O)c1 (stereo not given)	11*	0.1	-35	0
CCN(CC)Cc1ccccc1Sc1ccccc1	2	1.2	-19	1
CNC(=O)c1ccc(-c2sc3nc(N4CCOCC4)c4c(c3c2N)CCCC4)o1	9.3*	-1.2	-8	-23
CC(C)c1cccc(C(C)C)c1NC(=O)c1ccccc1	2	·	·	·
CC1=CC(=C(C#N)C#N)C=C(C)N1Cc1ccccc1	0	·	·	·
Cc1ccccc1OCc1nc2c3c(ncn2n1)-c1ccccc1CC31CCCC1	11*	0.62	-20	1
O=C(CN1CCN(C/C=C/c2ccccc2)CC1)NC(=O)NC1CCCCC1	-1	·	·	·
CC(CCc1ccccc1)NC(=O)CN1C(=O)NC2(CCCCC2)C1=O (stereo not given)	0	·	·	·
COc1c(C)cc(C(=O)C2CCCN(C(=O)c3ccc4cc[nH]c4c3)C2)cc1C (stereo not given)	0	·	·	·
O=C1c2cccc3cccc(c23)C(=O)N1CCCN1CCN(c2ccc(F)cc2)CC1	1	·	·	·
CCOC(=O)c1c(C)n(OCc2ccccc2)c2ccc3nonc3c12	10*	-0.34	-42	-9
COc1ccc(Cc2[nH]n3c(=O)c(Cl)c(C)nc3c2-c2ccccc2)cc1	11*	·	·	·
SMILES	RAM network inh	SDO1 yeast rescue	BB579 growth dn	Yeast lifespan up
O=C(O)Cn1nnnc1SCC(=O)Nc1ccc(F)cc1F	1	·	·	·
O=c1cc(O)c2ccccc2n1Cc1ccccc1	2	·	·	·
O=C(Cn1c(-c2cscn2)nc2ccccc21)Nc1ccc2ccccc2c1	11*	-1.4	-40	-16
CCOC(=O)C(CC)Sc1nc2c(c(=O)[nH]c(=O)n2C)n1C/C=C(/C)Cl (stereo not given)	0	-0.92	-66	-9
COc1ccc(C(=O)COC(=O)c2cc(S(=O)(=O)NCc3ccccc3)ccc2O)cc1	9.1*	·	·	·
O=C(CN1CCC(n2nnc3cc(C(F)(F)F)ccc32)CC1)N1CCc2ccccc21	1	-0.16	-29	40*
Cc1ccc(S(=O)(=O)N(Cc2ccc(Cl)cc2)c2ccccc2C(=O)NCc2ccco2)cc1	8.9*	-0.83	-30	13
COc1cc(OC)cc(C(=O)NC(=S)NNC(=O)c2cnccn2)c1	0	-1.3	29	23
CSc1nc(C)c(Oc2ccccc2)c(=O)n1C	1	1.1	-55	-6
COc1ccc(OCc2nc3c4c(ncn3n2)-c2ccccc2CC42CCCC2)cc1	5	-0.4	-45	0
CC(NC(=O)CCN1N=C(c2ccccc2)CCC1=O)c1ccc2c(c1)OCCO2 (stereo not given)	2	·	·	·
Cc1cc2ncn(/N=C/c3ccc(-c4ccccc4)o3)c2cc1C	9.5*	-1.1	-45	-22
COc1ccc(NC(=O)c2nc(C)n(-c3ccc([N+](=O)[O-])cc3)n2)cc1	2	·	·	·
CCCCCCCC[n+]1cccc(C(=O)N(CC)CC)c1	1	1.7	-24	3
CSCCC(NC(=O)c1ccccc1)C(=O)OCC(=O)Nc1ccc(C)c(Cl)c1 (stereo not given)	6	-0.49	-37	-7
Cc1ccc(C(=O)c2cc([N+](=O)[O-])ccc2N2CCOCC2)cc1C	1	-1.5	-41	3
CCCN(CCC)C(=O)CC(c1ccccc1)c1cc(Br)ccc1O (stereo not given)	9.2*	-0.78	-34	1
CC(C)CCn1c(-c2nonc2N)nc2ccccc21	10*	-1.8	-58	·
O=C(NC(=S)N1CCc2ccccc21)c1ccccc1Br	0	-1.4	-24	27*
COc1ccc(NC(=O)COC(=O)C2CCC(C(C)(C)C)CC2)c([N+](=O)[O-])c1 (stereo not given)	11*	-0.02	-10	2
CS(=O)(=O)Oc1ccc(Br)cc1/C=C1/N=C(c2ccco2)OC1=O	2	-0.17	-15	49*
CCCCOC(=O)CSc1nc2c(c(=O)[nH]c(=O)n2C)n1C/C=C(\C)Cl	4	0.7	-13	87*
CCCCSc1nc(C)c(C(C)=O)cc1C#N	10*	1.7	50*	-16
COc1ccc(CCNc2nc(-c3ccco3)cc(C(F)(F)F)n2)cc1OC	10*	-0.27	14	-8
O=C(c1ccccc1)c1ccc(OCCO)cc1	0	·	·	·
SMILES	RAM network inh	SDO1 yeast rescue	BB579 growth dn	Yeast lifespan up
CC1CCCC(C)N1C(=C(Cl)Cl)C(=C1SCCS1)[N+](=O)[O-] (stereo not given)	8.8*	·	·	·
CCN(Cc1ccccc1)C(c1ccc(C(F)(F)F)cc1)c1nnnn1C(C)(C)C (stereo not given)	11*	0.14	-24	·
Cc1c(C(=O)OCCOc2ccc(Br)cc2)sc(=S)n1C	10.7*	·	·	·
Cc1ccc(-n2cc(C(=O)c3ccccc3O)cn2)cc1	6	-0.5	-46	-13
O=C(O)CCS(=O)(=O)c1nc(-c2cccs2)cc(C(F)(F)F)n1	0	-0.22	-42	19
CCOC(=O)CCS(=O)(=O)c1nc(-c2ccccc2)cc(C(F)(F)F)n1	-1	-0.91	-32	67*
Cn1c(CSc2ccccc2)c(C#N)c2ccccc21	4	-2	-57	-8
COCc1cccc(N2C(=O)CC(C3C=C(C)C4C(=O)N(c5cccc(COC)c5)C(=O)C4C3)C2=O)c1 (stereo not given)	2	·	·	·
CCc1cc(SC#N)ccc1N	0	·	·	·
COc1nc(OC)nc(N2CCC(C(=O)NC3CC3)CC2)n1	-1	·	·	·
CC(Sc1nc(-c2ccccc2)cs1)C(=O)Nc1ccc(Cl)cn1 (stereo not given)	9.5*	-0.53	3	-3
Cc1ccccc1NC(=S)c1nc2ccccc2[nH]1	-1	-0.86	50*	-6
COc1ccc(N=C2C(=O)N3c4c(cccc42)C(C)=CC3(C)C)cc1	0	-0.68	-20	9
CCCCCCCCCC(=O)NNC(=O)c1c(O)c2ccccc2n(CCC)c1=O	5	·	·	·
